SMILES strings stand for the structures. The source made the active and inactive calls. The calls are words filed in the database; no cut-off is given here.

Experiment [1] addresses T1, Lutropin-choriogonadotropic hormone receptor (Homo sapiens, UniProt P22888). Nature of the experiment: Displacement of [3H]Org43553 from human luteinizing hormone receptor expressed in CHOK1 cells at 10 uM by scintillation spectrometry. The class given is cell-based. Particulars: CHO-K1. The essentials:
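Membranes (50 µg protein) from CHO-K1 cells stably expressing human LH receptor incubated 90 min at 30 °C with 4.5 nM [3H]Org 43553 and 10 µM compound. Buffer was 25 mM Tris-HCl pH 7.4, 2 mM MgCl2, 0.1% BSA. Nonspecific binding defined with 10 µM Org 43553. Filtration on GF/B, ice-cold washes, scintillation counting. Result given as % displacement of specific binding, n=2, duplicate.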

Experiment [2] has as its target T1, Lutropin-choriogonadotropic hormone receptor. The experiment can be described thus: Displacement of [3H]Org43553 from human luteinizing hormone receptor expressed in CHOK1 cells assessed as increase in radioligand dissociation at 10 uM by scintillation spectrometry relative to control. The class given is cell-based. Particulars: CHO-K1. The essentials: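 Membranes (50 µg protein) from CHO-K1 cells stably expressing human LH receptor preloaded with 4.5 nM [3H]Org 43553 for 90 min at 30 °C in 25 mM Tris-HCl pH 7.4, 2 mM MgCl2, 0.1% BSA. Dissociation then started with 10 µM Org 43553 ± 10 µM compound in 50% DMSO vehicle. Bound label measured after 30 min by GF/B filtration and scintillation counting. Control set at 100%. n=2, duplicate.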

For experiment [3], the target named is T2, Adenosine receptor A1 (Homo sapiens) (UniProt P30542).
T2 sequence (whole entry): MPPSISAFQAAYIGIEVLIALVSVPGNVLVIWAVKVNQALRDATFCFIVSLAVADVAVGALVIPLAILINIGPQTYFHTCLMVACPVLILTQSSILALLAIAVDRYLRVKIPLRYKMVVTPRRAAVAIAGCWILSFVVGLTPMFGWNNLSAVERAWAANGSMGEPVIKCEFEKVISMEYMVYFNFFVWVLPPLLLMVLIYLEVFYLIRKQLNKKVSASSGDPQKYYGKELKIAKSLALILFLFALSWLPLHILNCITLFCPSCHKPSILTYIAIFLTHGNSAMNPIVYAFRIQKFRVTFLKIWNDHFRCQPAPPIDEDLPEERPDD
The experiment can be described thus: Binding affinity to adenosine A1 receptor.

Experiment [4] addresses Adenosine receptor A2a (Homo sapiens) (UniProt P29274). The experiment can be described thus: Binding affinity to adenosine A2A receptor.
Experiment [5] addresses T1, Lutropin-choriogonadotropic hormone receptor. The experiment can be described thus: Agonist activity at human luteinizing hormone receptor expressed in CHOK1 cells assessed as c-AMP-mediated luciferase production at 10 uM. Particulars: CHO-K1. It is filed as functional, cell-based.
Experiment [6] shares this target. Nature of the experiment: Antagonist activity at human luteinizing hormone receptor expressed in CHOK1 cells assessed as decrease in recombinant luteinizing hormone activation potency at 10 uM by c-AMP-mediated luciferase assay. It is filed as functional, cell-based. As to conditions: CHO-K1. The essentials: (§1)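 Cells as for the CRE-luciferase assay (human LH receptor, CHO-K1), stimulated 4 h with ten concentrations of recLH, rec-hCG or Org 43553, with or without 10 µM test compound. Luminescence read-out. Shift is the EC50 ratio with/without compound; 1 nM recLH response set 100%. At least three assays in duplicate.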

Experiment [7] concerns the target T3, Adenosine receptor A3 (Homo sapiens) (UniProt P0DMS8).
T3 sequence (whole entry): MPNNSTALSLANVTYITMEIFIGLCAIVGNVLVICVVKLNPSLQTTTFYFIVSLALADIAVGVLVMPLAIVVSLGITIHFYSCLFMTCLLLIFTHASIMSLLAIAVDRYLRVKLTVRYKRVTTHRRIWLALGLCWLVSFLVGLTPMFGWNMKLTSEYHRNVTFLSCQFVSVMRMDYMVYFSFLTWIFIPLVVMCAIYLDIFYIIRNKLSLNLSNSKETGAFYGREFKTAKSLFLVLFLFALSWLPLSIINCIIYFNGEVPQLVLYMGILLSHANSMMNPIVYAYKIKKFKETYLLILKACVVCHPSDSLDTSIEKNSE
The experiment can be described thus: Activity at adenosine A3 receptor assessed as allosteric modulation.

Experiment [8] deals with T1, Lutropin-choriogonadotropic hormone receptor. Nature of the experiment: Displacement of [125I]human chorionic gonadotropin from human luteinizing hormone receptor expressed in CHOK1 cells assessed as increase in radioligand dissociation at 10 uM after 4 hrs by infinite dilution method. The class given is cell-based. Particulars: CHO-K1. The essentials:
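CHO-K1 membranes expressing human LH receptor, prelabelled with 125I-hCG. Dissociation was started by infinite dilution in the presence of 10 µM compound, and bound radioligand was measured after 4 h. t=0 binding set 0% dissociation, nonspecific 100%. At least two assays in triplicate.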
For orientation: Displacement assays read how much labelled ligand stays bound in the presence of the test substance.

Experiment [9] shares this target. Nature of the experiment: Antagonist activity at human luteinizing hormone receptor expressed in CHOK1 cells assessed as decrease in recombinant human chorionic gonadotropin activation potency at 10 uM by c-AMP-mediated luciferase assay. The class given is functional, cell-based. As to conditions: CHO-K1. The essentials: as §1
Experiment [10] shares this target. Nature of the experiment: Displacement of [3H]Org43553 from human luteinizing hormone receptor expressed in CHOK1 cells. It is filed as cell-based, CHO-K1. The essentials:
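CHO-K1 membranes stably expressing human LH receptor, 50 µg protein, in 25 mM Tris-HCl pH 7.4 with 2 mM MgCl2 and 0.1% BSA. Incubated with 4.5 nM [3H]Org 43553 at 30 °C for 90 min, using 10 µM or a range of competitor concentrations. Nonspecific binding defined with 10 µM Org 43553. Read by filtration and scintillation counting; IC50 from nonlinear regression.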

The target is the same in experiment [11]. The experiment can be described thus: Agonist activity at human luteinizing hormone receptor expressed in CHOK1 cells assessed as c-AMP-mediated luciferase production. The class given is functional, cell-based, CHO-K1. The essentials:
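CHO-K1 cells stably expressing human LH receptor and CRE-luciferase, 7.5 × 10^5 cells/mL in DMEM/F12 with insulin and apo-transferrin. Stimulated 4 h, then luciferase read by luminescence. Basal activity set 0%; 1 nM recLH set 100%. Means of at least three assays in duplicate.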

For experiment [12] the target is unchanged. Nature of the experiment: Antagonist activity at human luteinizing hormone receptor expressed in CHOK1 cells assessed as decrease in Org 43553 activation potency at 10 uM by c-AMP-mediated luciferase assay. It is filed as functional, cell-based. As to conditions: CHO-K1. The essentials: as §1
For experiment [13] the target is unchanged. The experiment can be described thus: Displacement of [125I]human chorionic gonadotropin from human luteinizing hormone receptor expressed in CHOK1 cells by gamma counting. It is filed as cell-based. As to conditions: CHO-K1.

T1 sequence (P22888 whole entry): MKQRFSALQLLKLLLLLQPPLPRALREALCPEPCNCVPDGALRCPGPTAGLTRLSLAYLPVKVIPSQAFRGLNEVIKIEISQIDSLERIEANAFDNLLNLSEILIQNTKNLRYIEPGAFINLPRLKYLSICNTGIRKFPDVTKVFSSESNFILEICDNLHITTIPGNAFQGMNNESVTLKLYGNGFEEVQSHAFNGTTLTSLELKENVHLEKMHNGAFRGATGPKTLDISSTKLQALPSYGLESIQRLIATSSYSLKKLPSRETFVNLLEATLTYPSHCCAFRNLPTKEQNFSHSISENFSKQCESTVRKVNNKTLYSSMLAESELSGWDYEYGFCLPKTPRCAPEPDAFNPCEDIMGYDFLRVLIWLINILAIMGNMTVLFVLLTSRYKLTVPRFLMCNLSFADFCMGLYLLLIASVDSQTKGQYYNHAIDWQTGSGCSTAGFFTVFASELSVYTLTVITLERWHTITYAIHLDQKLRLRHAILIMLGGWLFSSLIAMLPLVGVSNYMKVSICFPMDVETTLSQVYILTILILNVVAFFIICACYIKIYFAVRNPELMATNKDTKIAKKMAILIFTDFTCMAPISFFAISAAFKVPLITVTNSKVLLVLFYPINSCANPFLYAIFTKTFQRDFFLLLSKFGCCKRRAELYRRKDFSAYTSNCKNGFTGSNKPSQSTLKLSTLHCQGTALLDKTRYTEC
Chain of Adenosine receptor A2a (Homo sapiens) (P29274 whole entry): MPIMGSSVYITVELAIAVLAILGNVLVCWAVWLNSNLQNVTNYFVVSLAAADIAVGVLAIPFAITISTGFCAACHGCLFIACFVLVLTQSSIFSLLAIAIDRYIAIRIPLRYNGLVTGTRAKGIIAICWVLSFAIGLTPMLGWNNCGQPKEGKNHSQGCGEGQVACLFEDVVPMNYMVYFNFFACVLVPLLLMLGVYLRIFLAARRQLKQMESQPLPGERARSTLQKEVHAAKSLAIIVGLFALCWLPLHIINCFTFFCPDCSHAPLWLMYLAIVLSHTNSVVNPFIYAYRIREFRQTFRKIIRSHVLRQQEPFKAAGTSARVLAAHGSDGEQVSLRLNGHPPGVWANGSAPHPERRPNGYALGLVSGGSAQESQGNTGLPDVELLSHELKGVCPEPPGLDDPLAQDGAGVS

`CC(C)(C)NC(=O)Oc1cc(-c2ccccc2)cc(-c2ccccc2)c1`: the Activity in experiment [1] is 68%; in experiment [2], 82%.
As to `CCNC(=O)Oc1cc(-c2ccccc2)cc(-c2ccccc2)c1`, the Activity was -1% in experiment [1] and 61% in experiment [2].
On to `O=C(NC1CCCC1)Oc1cc(-c2ccc(Cl)cc2)cc(-c2ccc(Cl)cc2)c1`, for which the Activity in experiment [1] turned out to be 55%.
For `O=C(NC1CCCC1)Oc1cc(-c2ccccc2)cc(-c2ccc(Cl)c(Cl)c2)c1`, the Activity in [1] came to 69%; in [2], 64%.
On to `COc1ccc(C(=O)Nc2nc(-c3ccccc3)cc(-c3ccccc3)n2)cc1`, for which the Activity in experiment [2] amounted to 42%.
The same measure, in the same setting: as for `c1ccc(Cn2cnc3c(-c4ccccc4)cc(-c4ccccc4)nc32)cc1`, the figure is 16%.
As for `O=C(NC1CCCCC1)Oc1cc(-c2ccccc2)cc(-c2ccccc2)c1`, the figures for the Activity in [1] and in experiment [2] were 83% and 51%, respectively.
As to `Cc1ccc(-c2cc(OC(=O)NC3CCCC3)cc(-c3ccc(C)cc3)c2)cc1`, the Activity in experiment [1] is 62%; in [2], 59%.
As for `O=C(Nc1ccccc1)Oc1cc(-c2ccccc2)cc(-c2ccccc2)c1`, the result in experiment [3] and in [4] was inactive. The Activity in [1] is 28%; in experiment [2], 79%.
By IC50 is commonly meant the concentration that inhibits the measured activity by half. Lower therefore signals inhibition by little substance. The term EC50 denotes the concentration giving half of the maximal effect. With `O=C(NC1CCCC1)Oc1cc(-c2ccccc2)cc(-c2ccccc2)c1`, the Activity is 31% in experiment [5], 91% in experiment [1], “Dose-dependent effect” in [10] (CHO-K1) and 88% in [2]. For the same molecule, the fold change (FC) was determined as 3 in [6], 3 in [9] and 2 in experiment [12]. In addition, the outcome in [7] and in [13] was inactive. Besides, the result in [8] was Active. This molecule also gave an IC50 in [10] of 2.3 µM. Besides, the EC50 in experiment [11] was found to be 1.6 µM.
On to `O=C(NC1CCCC1)Oc1cccc(-c2ccccc2)c1`, for which the outcome in experiment [6], in experiment [9] and in experiment [12] was Active. In addition, the values for the Activity in experiment [1] and in experiment [2] were 81% and 75%, respectively.
With `O=C(Nc1cc(-c2ccccc2)cc(-c2ccccc2)c1)C1CCCC1`, the Activity in experiment [1] was 30%; in [2], 56%.
With `CCCCNC(=O)Oc1cc(-c2ccccc2)cc(-c2ccccc2)c1`, the Activity came to 61% in [1] and 65% in [2].
Turning to `O=C(NC1CCCC1)Oc1cc(-c2ccccc2)cc(-c2ccc(Cl)cc2)c1`, the Activity in experiment [1] amounted to 77%; in [2], 71%.
With `CC(C)NC(=O)Oc1cc(-c2ccccc2)cc(-c2ccccc2)c1`, the Activity in [1] amounted to 14%; in [2] it was 55%.
For the molecule `O=C(Nc1ccc(Cl)cc1)Oc1cc(-c2ccccc2)cc(-c2ccccc2)c1`, the Activity came out at 9% in experiment [1] and 19% in experiment [2].
Turning to `N#Cc1c(N)cc(-c2ccccc2)cc1-c1cccs1`, the Activity in [2] was determined as 29%.
For the molecule `O=C(Nc1cc(-c2ccccc2)cc(-c2ccccc2)c1)NC1CCCC1`, the Activity came out at 49% in experiment [1] and 70% in [2].
Take `O=C(Oc1cc(-c2ccccc2)cc(-c2ccccc2)c1)C1CCCC1`: the Activity in [1] is 9%; in experiment [2] it was 41%.
`O=C(NC1CCCC1)Oc1cc(-c2ccc(Cl)c(Cl)c2)cc(-c2ccc(Cl)c(Cl)c2)c1`: the Activity in experiment [1] amounted to 7%.
As to `Oc1cc(-c2ccccc2)cc(-c2ccccc2)c1`, the Activity in experiment [1] was -2%; in [2], 27%.
Turning to `COc1ccc(NC(=O)Oc2cc(-c3ccccc3)cc(-c3ccccc3)c2)cc1`, the Activity in experiment [1] was 58%; in experiment [2] it was 35%.
Taken in the same sequence, the figures for `CCCNC(=O)Oc1cc(-c2ccccc2)cc(-c2ccccc2)c1` were 47% and 72%.
Consider `Cc1ccc(-c2cc(OC(=O)NC3CCCC3)cc(-c3ccccc3)c2)cc1`, for which the result in experiment [6] and in experiment [12] was Active. Further, the results for the Activity in experiment [1] and in experiment [2] were 72% and 102%, respectively.
For `CCCCCNC(=O)Oc1cc(-c2ccccc2)cc(-c2ccccc2)c1`, the figures for the Activity in [1] and in experiment [2] were 30% and 80%, respectively.
The like results for `Nc1cc(-c2ccccc2)cc(-c2ccccc2)c1` were, in that order, 9% and 42%.
For `COc1ccc(-c2cc(OC(=O)NC3CCCC3)cc(-c3ccccc3)c2)cc1`, the figures for the Activity in experiment [1] and in [2] were 67% and 83%, respectively.
In the case of `COc1ccc(-c2cc(OC(=O)NC3CCCC3)cc(-c3ccc(OC)cc3)c2)cc1`, the values for the Activity in experiment [1] and in experiment [2] were 17% and 31%, respectively.

Source of the values: ChEMBL document CHEMBL1153390, “Substituted terphenyl compounds as the first class of low molecular weight allosteric inhibitors of the luteinizing hormone receptor” (J Med Chem, 2009).
